Reference: ChEMBL document CHEMBL1136992, “Further studies at neuropeptide s position 5: discovery of novel neuropeptide S receptor antagonists” (J Med Chem, 2009)
Active and inactive are the calls of the source. The rule behind the calls is not given here. Square brackets hold non-standard residues; d marks the D form. Peptide text beside a SMILES is read from it. dTle = CC(C)(C)[C@@H](N)C(=O)O

Key:
[1] = molecular target: T1, Neuropeptide S receptor (Mus musculus) (UniProt Q8BZP8); test: Antagonist activity at mouse NPSR expressed in HEK293 cells assessed as inhibition of NPS-induced response by Schild analysis; type: functional, cell-based
T1 sequence (whole entry): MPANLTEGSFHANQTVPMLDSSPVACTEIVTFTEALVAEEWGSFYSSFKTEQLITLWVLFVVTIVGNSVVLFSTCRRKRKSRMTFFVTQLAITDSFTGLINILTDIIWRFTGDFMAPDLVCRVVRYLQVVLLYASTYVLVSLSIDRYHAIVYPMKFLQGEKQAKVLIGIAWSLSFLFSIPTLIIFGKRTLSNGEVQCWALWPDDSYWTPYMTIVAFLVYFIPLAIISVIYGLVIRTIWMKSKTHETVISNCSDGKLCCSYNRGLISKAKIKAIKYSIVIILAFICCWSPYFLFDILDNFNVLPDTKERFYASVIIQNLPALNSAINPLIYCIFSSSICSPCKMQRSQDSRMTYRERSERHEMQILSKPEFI
Summary of the method: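 Calcium mobilization in HEK293 cells stably expressing mouse NPSR, at 37 °C with three mixing cycles after antagonist injection. NPS concentration-response curves were run without and with antagonist at 0.1-10 µM, and pKB with 95% confidence limits was derived from the curve shifts. Mean ± SEM of four separate experiments in duplicate.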

Mu-type opioid receptor [2] = molecular target: T2, Mu-type opioid receptor (Homo sapiens, UniProt P35372); test: Antagonist activity at human recombinant mu opioid receptor expressed in CHO cells coexpressing alphaqi5 assessed as inhibition of dermorphin-induced intracellular calcium mobilization at up to 10 uM; type: functional, cell-based
Summary of the method: (§1)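 Calcium mobilization in human receptor cells. NK-1, B2 and UT recombinant in CHO. MOP, DOP, KOP and NOP in CHO cells carrying chimeric Gαqi5. Native PAR2 in A549 cells. […] Mean ± SEM of three experiments in duplicate.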

[3] = molecular target: T3, Proteinase-activated receptor 2 (Homo sapiens, UniProt P55085); test: Antagonist activity at human recombinant PAR2 expressed in A549 cells assessed as inhibition of SLIGKV-NH2-induced intracellular calcium mobilization; type: functional, cell-based
T3 sequence (P55085 whole entry): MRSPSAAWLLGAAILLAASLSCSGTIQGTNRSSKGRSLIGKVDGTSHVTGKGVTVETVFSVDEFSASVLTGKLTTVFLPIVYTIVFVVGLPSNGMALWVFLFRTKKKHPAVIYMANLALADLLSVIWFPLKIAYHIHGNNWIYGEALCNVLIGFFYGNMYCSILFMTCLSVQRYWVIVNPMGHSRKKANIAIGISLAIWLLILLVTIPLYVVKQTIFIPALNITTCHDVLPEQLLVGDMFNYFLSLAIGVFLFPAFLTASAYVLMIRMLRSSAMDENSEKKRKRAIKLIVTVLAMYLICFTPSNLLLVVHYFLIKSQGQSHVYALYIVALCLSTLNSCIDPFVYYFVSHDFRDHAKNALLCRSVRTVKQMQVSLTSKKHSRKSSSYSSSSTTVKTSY

[4] = molecular target: Proteinase-activated receptor 2 (Homo sapiens) (UniProt P55085); test: Antagonist activity at human recombinant PAR2 expressed in A549 cells assessed as inhibition of SLIGKV-NH2-induced intracellular calcium mobilization at up to 10 uM; type: functional, cell-based
[5] = molecular target: T4, Delta-type opioid receptor (Homo sapiens, UniProt P41143); test: Antagonist activity at human recombinant delta opioid receptor expressed in CHO cells coexpressing alphaqi5 assessed as inhibition of DPDPE-induced intracellular calcium mobilization at up to 10 uM; type: functional, cell-based
Summary of the method: (§2)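 Calcium mobilization in human receptor cells. NK-1, B2 and UT recombinant in CHO. MOP, DOP, KOP and NOP in CHO cells carrying chimeric Gαqi5. Native PAR2 in A549 cells. Mean ± SEM of three experiments in duplicate.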

Mu-type opioid receptor [6] = molecular target: T2, Mu-type opioid receptor; test: Antagonist activity at human recombinant mu opioid receptor expressed in CHO cells coexpressing alphaqi5 assessed as inhibition of dermorphin-induced intracellular calcium mobilization; type: functional, cell-based
[7] = molecular target: T5, Kappa-type opioid receptor (Homo sapiens, UniProt P41145); test: Antagonist activity at human recombinant kappa opioid receptor expressed in CHO cells coexpressing alphaqi5 assessed as inhibition of dynorphin A-induced intracellular calcium mobilization at up to 10 uM; type: functional, cell-based; summary of the method: as §1
[8] = molecular target: T4, Delta-type opioid receptor; test: Antagonist activity at human recombinant delta opioid receptor expressed in CHO cells coexpressing alphaqi5 assessed as inhibition of DPDPE-induced intracellular calcium mobilization; type: functional, cell-based; summary of the method: as §2
[9] = molecular target: T1, Neuropeptide S receptor (Mus musculus); test: Antagonist activity at mouse NPSR expressed in HEK293 cells assessed as inhibition of NPS-induced increase in intracellular calcium mobilization by Schild analysis at room temperature; type: functional, cell-based
Summary of the method: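 Schild-type experiment in HEK293 cells expressing mouse NPSR by calcium mobilization, using NPS concentration-response curves with added antagonist, run under the earlier conditions without 37 °C and without post-injection mixing.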

[10] = molecular target: T5, Kappa-type opioid receptor; test: Antagonist activity at human recombinant kappa opioid receptor expressed in CHO cells coexpressing alphaqi5 assessed as inhibition of dynorphin A-induced intracellular calcium mobilization; type: functional, cell-based; summary of the method: as §2
Urotensin-2 receptor = molecular target: T6, Urotensin-2 receptor (Homo sapiens, UniProt Q9UKP6); test: Antagonist activity at human recombinant urotensin 2 receptor expressed in CHO cells assessed as inhibition of urotensin 2-induced intracellular calcium mobilization; type: functional, cell-based
T6 sequence (Q9UKP6 whole entry): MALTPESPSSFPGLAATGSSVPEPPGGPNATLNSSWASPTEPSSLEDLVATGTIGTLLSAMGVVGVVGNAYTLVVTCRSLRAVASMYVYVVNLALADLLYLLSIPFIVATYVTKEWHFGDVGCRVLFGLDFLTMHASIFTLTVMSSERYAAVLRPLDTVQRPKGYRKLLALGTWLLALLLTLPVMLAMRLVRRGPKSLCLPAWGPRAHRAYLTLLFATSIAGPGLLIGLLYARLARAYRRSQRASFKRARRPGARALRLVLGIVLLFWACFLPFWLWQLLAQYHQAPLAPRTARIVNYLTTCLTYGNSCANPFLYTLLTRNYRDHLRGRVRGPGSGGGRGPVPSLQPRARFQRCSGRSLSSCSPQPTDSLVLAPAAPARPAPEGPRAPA

Substance-P receptor = Substance-P receptor (Homo sapiens, UniProt P25103); test: Antagonist activity at human recombinant NK1 receptor expressed in CHO cells assessed as inhibition of substance P-induced intracellular calcium mobilization
[11] = molecular target: T1, Neuropeptide S receptor (Mus musculus); test: Antagonist activity at mouse NPSR expressed in HEK293 cells assessed as inhibition of NPS-induced response; type: functional, cell-based
Summary of the method: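 HEK293 cells stably expressing mouse NPSR, calcium mobilization. Inhibition response curves to test peptides against 30 nM NPS, run at 37 °C with three up-and-down mixing cycles right after antagonist injection to aid diffusion. Mean of at least four separate experiments performed in duplicate.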

Nociceptin receptor = Nociceptin receptor (Homo sapiens, UniProt P41146); test: Antagonist activity at human recombinant NOP receptor expressed in CHO cells coexpressing alphaqi5 assessed as inhibition of N/OFQ-induced intracellular calcium mobilization; type: functional, cell-based
B2 bradykinin receptor = molecular target: T7, B2 bradykinin receptor (Homo sapiens, UniProt P30411); test: Antagonist activity at human recombinant bradykinin 2 receptor expressed in CHO cells assessed as inhibition of bradykinin-induced intracellular calcium mobilization; type: functional, cell-based; summary of the method: as §2
T7 sequence (P30411 whole entry): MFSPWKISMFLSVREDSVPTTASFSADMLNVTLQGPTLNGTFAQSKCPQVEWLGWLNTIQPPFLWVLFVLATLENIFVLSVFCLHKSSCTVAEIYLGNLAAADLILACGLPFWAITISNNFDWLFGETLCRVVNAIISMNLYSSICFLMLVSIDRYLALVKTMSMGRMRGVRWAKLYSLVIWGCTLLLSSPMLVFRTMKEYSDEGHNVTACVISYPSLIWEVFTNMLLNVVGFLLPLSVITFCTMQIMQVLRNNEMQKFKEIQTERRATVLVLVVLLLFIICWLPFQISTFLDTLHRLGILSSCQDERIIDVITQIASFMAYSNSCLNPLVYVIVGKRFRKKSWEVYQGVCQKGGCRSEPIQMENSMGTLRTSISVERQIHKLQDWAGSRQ

[12] = molecular target: T8, B2 bradykinin receptor (Homo sapiens) (UniProt P30411); test: Antagonist activity at human recombinant bradykinin 2 receptor expressed in CHO cells assessed as inhibition of bradykinin-induced intracellular calcium mobilization at up to 10 uM; type: functional, cell-based; summary of the method: as §1
T8 sequence (whole entry): T7 sequence (P30411 whole entry)

[13] = molecular target: T1, Neuropeptide S receptor (Mus musculus); test: Agonist activity at mouse NPSR expressed in HEK293 cells up to 10 uM by calcium mobilization assay; type: functional, cell-based
Summary of the method: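 HEK293 cells stably expressing mouse NPSR; intracellular calcium mobilization measured after peptide addition, concentration-response curves giving pEC50 and Emax as % over basal. Mean of at least four separate experiments performed in duplicate.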

T5 sequence (P41145 whole entry): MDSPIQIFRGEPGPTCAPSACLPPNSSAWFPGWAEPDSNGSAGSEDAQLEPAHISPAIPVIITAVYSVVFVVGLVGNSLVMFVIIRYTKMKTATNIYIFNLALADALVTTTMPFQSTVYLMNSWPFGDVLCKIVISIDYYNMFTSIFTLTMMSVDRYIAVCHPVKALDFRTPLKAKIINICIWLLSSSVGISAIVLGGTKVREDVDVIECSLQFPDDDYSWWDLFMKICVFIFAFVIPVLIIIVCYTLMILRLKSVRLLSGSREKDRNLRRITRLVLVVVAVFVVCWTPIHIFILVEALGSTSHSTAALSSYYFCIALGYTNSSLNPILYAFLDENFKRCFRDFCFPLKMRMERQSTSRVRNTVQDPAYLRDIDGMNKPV
T4 sequence (P41143 whole entry): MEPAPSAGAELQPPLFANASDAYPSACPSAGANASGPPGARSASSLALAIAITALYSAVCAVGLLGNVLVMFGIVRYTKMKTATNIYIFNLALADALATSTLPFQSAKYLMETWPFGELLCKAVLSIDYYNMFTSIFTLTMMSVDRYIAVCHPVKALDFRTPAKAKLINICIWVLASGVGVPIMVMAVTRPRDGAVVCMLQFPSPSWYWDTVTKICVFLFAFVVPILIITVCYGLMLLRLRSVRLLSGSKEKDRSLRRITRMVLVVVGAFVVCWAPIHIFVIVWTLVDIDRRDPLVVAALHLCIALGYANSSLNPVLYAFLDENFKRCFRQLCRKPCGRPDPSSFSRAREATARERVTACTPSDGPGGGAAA
T2 sequence (P35372 whole entry): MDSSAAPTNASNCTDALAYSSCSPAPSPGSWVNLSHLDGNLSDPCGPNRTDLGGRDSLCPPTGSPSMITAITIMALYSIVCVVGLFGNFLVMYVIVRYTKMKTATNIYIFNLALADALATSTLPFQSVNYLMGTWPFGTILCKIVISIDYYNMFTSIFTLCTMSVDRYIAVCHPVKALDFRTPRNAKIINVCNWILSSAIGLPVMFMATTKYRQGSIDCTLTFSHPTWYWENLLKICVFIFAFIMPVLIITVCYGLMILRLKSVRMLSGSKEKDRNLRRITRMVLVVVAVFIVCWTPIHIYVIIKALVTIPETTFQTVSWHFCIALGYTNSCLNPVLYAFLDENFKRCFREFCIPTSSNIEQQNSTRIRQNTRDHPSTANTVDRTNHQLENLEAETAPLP
Substance-P receptor, sequence (P25103 whole entry): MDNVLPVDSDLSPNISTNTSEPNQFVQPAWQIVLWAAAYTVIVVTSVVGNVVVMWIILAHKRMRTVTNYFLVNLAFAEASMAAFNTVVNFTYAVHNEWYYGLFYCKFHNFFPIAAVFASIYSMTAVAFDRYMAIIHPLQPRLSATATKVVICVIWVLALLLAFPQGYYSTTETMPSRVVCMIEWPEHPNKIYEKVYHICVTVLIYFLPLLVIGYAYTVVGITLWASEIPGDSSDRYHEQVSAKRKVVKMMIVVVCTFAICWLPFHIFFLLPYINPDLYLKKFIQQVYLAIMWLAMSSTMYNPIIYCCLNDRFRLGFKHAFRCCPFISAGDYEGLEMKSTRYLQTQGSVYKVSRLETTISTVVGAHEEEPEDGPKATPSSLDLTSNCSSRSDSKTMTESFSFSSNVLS
Nociceptin receptor, sequence (P41146 whole entry): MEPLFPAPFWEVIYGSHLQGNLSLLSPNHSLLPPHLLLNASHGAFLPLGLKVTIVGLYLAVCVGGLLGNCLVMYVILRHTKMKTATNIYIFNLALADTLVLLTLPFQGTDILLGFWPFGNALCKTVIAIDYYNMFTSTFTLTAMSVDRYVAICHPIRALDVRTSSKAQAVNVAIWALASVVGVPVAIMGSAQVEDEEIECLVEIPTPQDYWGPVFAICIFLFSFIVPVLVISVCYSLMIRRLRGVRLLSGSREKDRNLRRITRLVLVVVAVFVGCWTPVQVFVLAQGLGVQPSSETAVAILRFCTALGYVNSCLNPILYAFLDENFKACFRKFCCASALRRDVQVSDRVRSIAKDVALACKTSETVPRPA

In the case of `CSCC[C@H](NC(=O)CNC(=O)[C@@H](NC(=O)CNC(=O)[C@@H](NC(=O)[C@H](NC(=O)[C@H](CC(N)=O)NC(=O)[C@H](CCCNC(=N)N)NC(=O)[C@H](Cc1ccccc1)NC(=O)[C@@H](N)CO)C(C)(C)C)C(C)C)[C@@H](C)O)C(=O)N[C@@H](CCCCN)C(=O)N[C@@H](CCCCN)C(=O)N[C@H](C(=O)N[C@@H](CO)C(=O)N[C@@H](Cc1ccccc1)C(=O)N[C@@H](CCC(N)=O)C(=O)N[C@@H](CCCNC(=N)N)C(=O)N[C@@H](C)C(=O)N[C@@H](CCCCN)C(=O)N[C@@H](CO)C(=O)O)[C@@H](C)O` (H-SFRN[dTle]VGTGMKKTSFQRAKS-OH), the Activity [1] is reported as “Dose-dependent effect”, the Emax (Mu-type opioid receptor [2]) is reported as 186% and the EC50 [3] is reported as 31600 nM. The Emax [4] was 445%, the Emax [5] was 177% and the EC50 (Mu-type opioid receptor [6]) was 11 nM. The Emax [7] was 139%, the EC50 [8] was 1.95 nM and the Emax [9] was less than 50%. For the same molecule, the EC50 [10] was 2.34 nM, the EC50 (Urotensin-2 receptor) was 3.47 nM and the EC50 (Substance-P receptor) was 0.049 nM. For the same molecule, the pKb [11] was 7.06, the EC50 (Nociceptin receptor) was 0.282 nM and the EC50 (B2 bradykinin receptor) was 0.0339 nM. For the same molecule, the Emax [12] was 115% and the Emax [13] was “inactive”.
